ChEMBL document CHEMBL1144100, “Homo- and nor-plakotenin, new carboxylic acids from the Palauan sponge Plakortis lita” (1999)
Active and inactive are the calls of the source. No cut-off for these calls is given here.

Columns and labels:
[1] = Antiproliferative activity against rheumatoid synovial fibroblasts assessed as inhibition of PDGF-BB-induced DNA synthesis at 1 ug/mL treated 15 mins before PDGF-BB challenge by [3H]thymidine incorporation assay; format: functional
Procedure, shortened: (§1)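 Rheumatoid synovial fibroblasts plated at 1.2 × 10^4 cells/well in EMEM with 10% heat-inactivated FBS and penstrep, allowed to adhere 6 h at 37 °C, 5% CO2. Then serum-arrested 24 h in 0.2% FBS. Compounds added in DMSO (0.5% final) for 15 min at room temperature, then 1 nM PDGF-BB in 10% FBS medium for 24 h. Pulsed with 0.5 µCi/well [3H]-thymidine for 24 h, trypsin/EDTA-detached, harvested, scintillation counted versus controls.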

[2] = Antiproliferative activity against rheumatoid synovial fibroblasts assessed as inhibition of PDGF-BB-induced DNA synthesis at 0.1 ug/mL treated 15 mins before PDGF-BB challenge by [3H]thymidine incorporation assay; format: functional; procedure, shortened: as §1

CC[C@@]1(/C=C(\C)C(=O)O)[C@H]2[C@H](C(C)=C[C@H]1c1ccccc1)[C@H](C)C[C@H]2C [PLAKOTENIN]
inhibition (INH) [1]: 76.8%

CCC1=C[C@@H](c2ccccc2)[C@@](/C=C(\C)C(=O)[O-])(CC)[C@H]2[C@H]1[C@H](C)C[C@H]2C.[Na+]
inhibition (INH) [1]: 27.8%

CC1=C[C@@H](c2ccccc2)[C@](C)(/C=C(\C)C(=O)O)[C@H]2[C@H]1[C@H](C)C[C@H]2C
inhibition at 1 µg/mL [1]: 0% | Activity [2]: inactive

CCC1=C[C@@H](c2ccccc2)[C@@](/C=C(\C)C(=O)O)(CC)[C@H]2[C@H]1[C@H](C)C[C@H]2C [listing 1 of 2 here]
Activity [2]: inactive

CCC1=C[C@@H](c2ccccc2)[C@@](/C=C(\C)C(=O)O)(CC)[C@H]2[C@H]1[C@H](C)C[C@H]2C [listing 2 of 2 here]
inhibition (INH) [1]: 73.5%

CC[C@@]1(/C=C(\C)C(=O)O)[C@H]2[C@H](C(C)=C[C@H]1c1ccccc1)[C@H](C)C[C@H]2C
Activity [2]: inactive

CC[C@@]1(/C=C(\C)C(=O)[O-])[C@H]2[C@H](C(C)=C[C@H]1c1ccccc1)[C@H](C)C[C@H]2C.[Na+] [PLAKOTENIN SODIUM SALT]
inhibition (INH) [1]: 35.7%
